The values below come from ChEMBL document CHEMBL1122650, “Synthesis and central nervous system properties of 2-[(alkoxycarbonyl)amino]-4(5)-phenyl-2-imidazolines” (J Med Chem, 1984).

A short description of data set [1]: HPLC capacity factor (k'). It is filed as ADME.
Data set [2] relates to Mus musculus. Description: Compound was evaluated in vivo for reserpine hypothermia after oral administration in mouse Minimum active dose was reported; Inactive. It is filed as functional, organism-based. The procedure, abridged:
(§1)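 Male HLa (ICR) BR mice, 18-24 g, in groups of eight; reserpine 5 mg/kg ip given 2 h before oral test compound as aqueous solution. Rectal temperature taken hourly; 1-4-h hypothermia assessed by analysis of variance.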

For data set [3], the species on record is Mus musculus. Description: Compound was evaluated for antagonism of reserpine induced hypothermia; Inactive. Type of data set: functional, organism-based. The procedure, abridged:
as §1

Data set [4] is filed under the species Mus musculus. Description: Mouse behavior activity was determined; Dwk= Depressant Weak. It is filed as functional, organism-based. The procedure, abridged:
(§2)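 Male Simonsen (ICR) fBR mice, 18-24 g, groups of three, given 3, 10, 30, 100, 300 or 1000 mg/kg ip as aqueous solution and observed for behavioral profile; deaths followed up to 7 days.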

Data set [5] is filed under the species Mus musculus. Description: Compound was evaluated for maximal electroshock antagonism (MES) against mice; Inactive. It is filed as functional, organism-based. In short, it runs like this:
(§3)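 Male HLa (ICR) BR mice, groups of eight to ten, dosed ip (aqueous solution) 15 min before transcorneal electroshock (50 mA, 0.2 s). End point: abolition of tonic hind-limb extension; quantal ED50 by Litchfield-Wilcoxon.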
In general terms: The maximal electroshock test induces tonic seizures with an electrical stimulus.

A short description of data set [6]: Lethal dose in mouse, in groups of ten. Type of data set: toxicity, organism-based. The following applies: in vivo.
The species named for data set [7] is Mus musculus. The data set is described as follows: Mouse behavior activity was determined; Depressant. Type of data set: functional, organism-based. In short, it runs like this: as §2
For data set [8], the species on record is Mus musculus. Description: Compound was evaluated for maximal electroshock antagonism (MES) against mice. It is filed as functional. The procedure, abridged: as §3
For data set [9], the species on record is Mus musculus. The data set is described as follows: Righting ability was determined in mice before rapid rolling (unaroused). It is filed as functional. In short, it runs like this: (§4)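 Male Simonsen (ICR) fBR mice, 18-24 g, groups of ten, dosed with aqueous compound. Righting ability checked before (unaroused) and after (aroused) rapid rolling in the hand; ED50 by Litchfield-Wilcoxon method.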

The subject of data set [10] is Mus musculus. Description: Compound was evaluated in vivo for reserpine hypothermia after oral administration in mouse. Minimum active dose was reported,. Type of data set: functional. In short, it runs like this:
as §1

Data set [11] is filed under the species Mus musculus. The data set is described as follows: (§5) Inhibition of radioactive NE [3H]norepinephrine uptake into mouse heart. It is filed as functional. The procedure, abridged:
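Mice dosed ip (aqueous solution) before iv [3H]NE; hearts removed 3 h after label, washed, weighed, dissolved in Protosol and counted as dpm per mg tissue. Dose-response from linear regression.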

The subject of data set [12] is Mus musculus. The data set is described as follows: Reserpine hypothermia antagonism in mouse administered perorally with 5 mg/kg of reserpine 2 hour prior to test compound administration. It is filed as functional. The following applies: route oral.
For data set [13], the species on record is Rattus norvegicus. Description: Inhibition of the 5-HT [14C]5-HT uptake by rat brain slices In vitro. It is filed as functional. The procedure, abridged:
(§6)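 Rat cerebral cortex slices, 5 mg tissue per mL Krebs-Henseleit buffer, incubated at 37 °C with [3H]NE or [14C]5-HT; blanks at 4 °C, undosed controls. Stopped after 20 min by filtration; slice radioactivity counted; IC50 from linear regression of uptake inhibition.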

The species named for data set [14] is Rattus norvegicus. The data set is described as follows: (§7) Inhibition of the NE [3H]norepinephrine uptake by rat brain slices In vitro. It is filed as functional.
The species named for data set [15] is Mus musculus. Description: Evaluated for antagonism of reserpine induced hypothermia. It is filed as functional. The procedure, abridged: as §1
The species entered for data set [16] is Mus musculus. Description: Evaluated for antagonism of reserpine induced hypothermia;I= Inactive. Type of data set: functional, organism-based. The procedure, abridged:
as §1

Data set [17] is filed under the species Mus musculus. Description: Mouse behavior activity was determined; D=Depressant. It is filed as functional, organism-based. The procedure, abridged: as §2
Data set [18] has as its system Mus musculus. The data set is described as follows: Compound was evaluated in vivo for reserpine hypothermia after oral administration in mouse. Minimum active dose was reported, with the percent reversal at 10 mg/kg in parenthesis. Type of data set: functional. The procedure, abridged: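 Male HLa (ICR) BR mice (18-24 g), groups of eight, dosed ip with 5 mg/kg reserpine 2 h before oral test compound given as aqueous solution. Rectal temperature measured hourly; 1-4-h thermia assessed by analysis of variance.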

Data set [19] can be described thus: Compound was evaluated for lethal dose in mouse in groups of ten (values in parentheses indicates 95% confidence limits). Type of data set: toxicity, organism-based. The following applies: in vivo.
For data set [20], the species on record is Mus musculus. The description is as §5. Type of data set: functional. In short, it runs like this: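 Mice received compound ip before iv [3H]NE. At 3 h after [3H]NE, hearts were removed, washed, weighed, dissolved in Protosol and counted as dpm per mg tissue. Dose-response curves derived by linear regression.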
The source holds these as a separate data set.

Data set [21] concerns the target Norepinephrine transporter (Rattus norvegicus, UniProt Q9WTR4). The description is as §7. It is filed as tissue-based. The procedure, abridged:
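Rat cerebral cortex slices at 5 mg tissue/mL Krebs-Henseleit buffer, incubated at 37 °C; blanks incubated at 4 °C, controls without drug. After 20 min, incubation stopped by filtration and tissue radioactivity measured. IC50 taken from linear regression of uptake inhibition.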

For data set [22], the species on record is Mus musculus. Description: Compound was evaluated for maximal electroshock antagonism (MES) against mice (values in parentheses indicates 95% confidence limits). It is filed as functional. In short, it runs like this: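 Male HLa (ICR) BR mice, groups of eight to ten, given compound ip as aqueous solution 15 min before transcorneal electroshock (50 mA, 0.2 s). End point was abolition of tonic hind-limb extension; quantal ED50 derived by Litchfield-Wilcoxon.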

The species entered for data set [23] is Mus musculus. The data set is described as follows: Mouse behavior activity was determined; ST = Stimulant(Weak). It is filed as functional, organism-based. The procedure, abridged:
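Male Simonsen (ICR) fBR mice (18-24 g) given 3, 10, 30, 100, 300 or 1000 mg/kg ip as aqueous solution and observed for behaviour in groups of three.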

Data set [24] is filed under the species Rattus norvegicus. Description: Inhibition of the 5-HT [14C]5-HT) uptake by rat brain slices In vitro. It is filed as functional. The procedure, abridged: as §6
Data set [25] is filed under the species Rattus norvegicus. The data set is described as follows: Inhibition of the NE [3H]Norepinephrine uptake by rat brain slices In vitro. Type of data set: functional.
The species entered for data set [26] is Mus musculus. Description: Mouse behavior activity was determined;S= Stimulant Weak. Type of data set: functional, organism-based.
Data set [27] is filed under the species Mus musculus. The data set is described as follows: Mouse behavior activity was determined; D=-Depressant. It is filed as functional, organism-based. In short, it runs like this:
as §2

The species named for data set [28] is Mus musculus. Description: Righting ability was determined in mice after rapid rolling (aroused). It is filed as functional. The procedure, abridged:
as §4

For data set [29], the species on record is Mus musculus. Description: Righting ability was determined in mice before rapid rolling (unaroused);. Type of data set: functional. The procedure, abridged:
as §4

Calls of active or inactive are those of the source. No cut-off for these calls is given here.

Sequence of Norepinephrine transporter (Q9WTR4 whole entry): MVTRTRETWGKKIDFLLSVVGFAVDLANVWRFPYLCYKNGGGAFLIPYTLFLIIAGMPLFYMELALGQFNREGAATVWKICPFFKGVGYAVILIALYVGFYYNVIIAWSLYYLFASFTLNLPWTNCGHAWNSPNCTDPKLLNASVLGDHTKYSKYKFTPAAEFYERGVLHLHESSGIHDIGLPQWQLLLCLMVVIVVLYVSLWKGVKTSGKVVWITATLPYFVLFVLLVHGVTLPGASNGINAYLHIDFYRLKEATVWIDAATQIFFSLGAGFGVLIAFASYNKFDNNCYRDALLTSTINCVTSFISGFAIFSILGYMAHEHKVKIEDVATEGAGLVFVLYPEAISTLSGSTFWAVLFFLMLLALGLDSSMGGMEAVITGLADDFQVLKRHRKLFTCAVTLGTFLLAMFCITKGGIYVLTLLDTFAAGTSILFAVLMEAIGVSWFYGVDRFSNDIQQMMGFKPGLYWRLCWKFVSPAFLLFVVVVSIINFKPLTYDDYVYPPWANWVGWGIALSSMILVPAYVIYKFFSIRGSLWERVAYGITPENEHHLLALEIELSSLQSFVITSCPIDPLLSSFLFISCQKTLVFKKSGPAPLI

Consider `CCCCCCOC(=O)NC1=NC(c2ccc(Cl)cc2)CN1` (stereo unspecified), for which, in [1], the “Log k'” value is listed as 2.18. Further, the ED50 entry in the data set with Mus musculus [2] and in the data set filed under Mus musculus [5] was “inactive” throughout. In the data set listed under Mus musculus [3], the HYPO result is “inactive”. In addition, the Mouse behavior activity result in the data set filed under Mus musculus [4] is recorded as “Depressant - weak”. In addition, the LD50 (as a rule, the dose expected to kill half of the subjects tested) in data set [6] was 200 mg/kg.
Take `COC(=O)NC1=NC2(CCc3ccccc32)CN1` (stereo unspecified): the “Log k'” value in [1] was 0.3. Besides, the Mouse behavior activity entry in the data set filed under Mus musculus [7] is given as “Depressant”. Besides, it took a dose of 75 mg/kg to reach the 50% effect level in the data set listed under Mus musculus [8] (ED50). In the data set filed under Mus musculus [9], the Loss of righting reflex was determined as 200 mg/kg. Also, the LD50 in data set [6] stood at 700 mg/kg.
For the molecule `COC(=O)NC1=NC(c2cccc(Cl)c2Cl)CN1C` (stereo unspecified), in data set [1], the “Log k'” value is reported as 0.91. The figures for the median effective dose (ED50) with Mus musculus [10] and in the data set listed under Mus musculus [8] were 23 mg/kg and 30 mg/kg, respectively.
As to `CN1CC(c2ccccc2Cl)N=C1N` (stereo unspecified), the ED50 (usually the dose at which the effect has come halfway, by size or by number of responders) in the data set listed under Mus musculus [11] was 18.3 mg/kg. The molecule further gave a Reserpine hypothermia with Mus musculus [12] of 0.15 mg/kg. For the same molecule, the IC50 (commonly the concentration at which inhibition is half-maximal) in the data set filed under Rattus norvegicus [13] came out at 30000 nM; in the data set listed under Rattus norvegicus [14], 500 nM. Further, the HYPO in the data set listed under Mus musculus [15] is <0.5 mg/kg.
As for `COC(=O)NC1=NC(c2ccccc2SC)CN1C` (stereo unspecified), the “Log k'” value in data set [1] is 0.63. In addition, the HYPO entry in the data set listed under Mus musculus [16] was “inactive”. Also, the Mouse behavior activity result in the data set filed under Mus musculus [17] is “Depressant”. Further, the ED50 result in the data set listed under Mus musculus [5] was “inactive”. The same molecule displayed a Loss of righting reflex in the data set listed under Mus musculus [9] of 70 mg/kg. This molecule also yielded an LD50 in data set [6] of 200 mg/kg.
Take `CN(C)CCC=C1c2ccccc2CCc2ccccc21` [AMITRIPTYLINE]: the ED50 in the data set on Mus musculus [18] stood at 8 mg/kg; in the data set listed under Mus musculus [20], 4.4 mg/kg; in the data set listed under Mus musculus [22], 14 mg/kg. Further, in [19], the LD50 came out at 70 mg/kg. Besides, the Reserpine hypothermia in the data set with Mus musculus [12] was determined as 0.15 mg/kg. For the same molecule, the IC50 in data set [21] turned out to be 2500 nM. Besides, the Mouse behavior activity entry in the data set listed under Mus musculus [23] is on record as “Partial stimulant”. The HYPO in the data set filed under Mus musculus [15] is <0.5 mg/kg.
With `NC1=NC(c2c(Cl)cccc2Cl)CN1` (stereo unspecified), in the data set listed under Mus musculus [11], the ED50 amounted to 6.5 mg/kg. Moreover, in the data set listed under Mus musculus [5], the ED50 entry was “inactive”. Besides, the Reserpine hypothermia in the data set with Mus musculus [12] is 0.15 mg/kg. Further, the 50% inhibitory concentration (IC50) in the data set filed under Rattus norvegicus [24] came out at 7800 nM; in the data set filed under Rattus norvegicus [25] it was 100 nM. The HYPO in the data set listed under Mus musculus [15] was <0.5 mg/kg. Also, the LD50 in [6] was determined as 70 mg/kg.
Regarding `COC(=O)NC1=NC(c2ccc(Cl)cc2)CN1` (stereo unspecified), the “Log k'” value in [1] is 0.31. In the data set filed under Mus musculus [26], the Mouse behavior activity entry is “Stimulant weak”. Further, the ED50 in the data set filed under Mus musculus [8] was ~200 mg/kg. The LD50 in data set [6] came to 500 mg/kg.
As for `COC(=O)NC1=NC(c2ccccc2C)CN1` (stereo unspecified), in [1], the “Log k'” value turned out to be 0.16. Besides, the Mouse behavior activity entry in the data set listed under Mus musculus [27] is listed as “Depressant”. The molecule also came in with an ED50 in the data set filed under Mus musculus [8] of 55 mg/kg. The Loss of righting reflex in the data set listed under Mus musculus [28] is 172 mg/kg; in the data set listed under Mus musculus [29], 144 mg/kg. Moreover, the HYPO in the data set filed under Mus musculus [15] is >20 mg/kg. In [6], this molecule displayed an LD50 of 300 mg/kg.
